# Key:
# [1] = Stability in Tween80:Captex200P:0.9% saline formulation; type: physicochemical
# Outline: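 The dried succinate was taken up in Tween 80:Captex 200P at 1 mg/mL. It was vortexed 30 s, sonicated 30 min and shaken about 16 h at 100 rpm at room temperature. It was then diluted in 0.9% saline to 0.1 mg/mL and serially diluted to 0.05 and 0.025 mg/mL. At 0, 1 and 4 h, aliquots were diluted 20-fold in acetone, with storage at 4 °C in between. Analysis was by UPLC-PDA-HRMS against acetone standards.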
# [2] = test system: female athymic nude (nu/nu) mice; test: Tolerability study: serum chemistry; type: in vivo, mouse
# Outline: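 Athymic nude mice (n = 5 per group) received test compound or the Tween80:Captex200:saline vehicle IP every 2 days for 14 days. About 2–4 h after the last dose, mice were killed with CO2 and blood was drawn by cardiac puncture. Complete blood counts and serum chemistry were run by a pathology core. Values are given as means ± SD, n = 3–5.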
# [3] = cited from earlier work
# OVCAR4 [4] = test: 2D foci assay; type: cell-based, human; conditions: OVCAR4, 50 nM for 8 h, two weeks colony formation, relative to vehicle
# Outline: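 Cells were seeded at 200 per 60 mm dish and left to attach overnight. They were then exposed for 8 h to test compound (50 nM), DMSO vehicle or paclitaxel (10 nM). Medium was replaced and cells grew drug-free for about two weeks (15 days). Colonies were fixed in 4% paraformaldehyde, stained with 0.05% crystal violet, imaged and counted. There were three biological replicates, compared with vehicle by Dunnett's test.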
# [5] = Stability in mouse plasma lithium heparin and QC extracts; type: in vitro ADME
# OVCAR8 = test: Cell viability assay; type: cell-based, human
# Outline: (§1)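 RPMI1640 (OVCAR3, OVCAR4, MDA-MB-435) or DMEM (OVCAR8, MDA-MB-231) was used, with 10% FBS and penicillin/streptomycin. Cells were STR-validated and kept below 20 passages. Cells were plated at 5000 per well overnight, then given test compound at final 0.95–250 nM (nine levels, 0.5% DMSO) for 72 h at 37 °C. Viability was read by CellTiter-Blue absorbance, and IC50 was taken relative to DMSO. Paclitaxel (0.39–100 nM) was the control, with three biological replicates.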
# OVCAR4 [6] = test: Cell viability assay; type: cell-based, human
# Outline: as §1
# [7] = test system: OVCAR8-RFP cells xenografted IP; test: OVCAR8-RFP IP xenograft; type: in vivo, mouse
# [8] = 0.114 mg/kg IP every 2 days, 14 days
# [9] = 0.285 mg/kg IP every 2 days, 14 days
# [10] = 0.570 mg/kg IP every 2 days, removed day 13
# [11] = 1.14 mg/kg IP every 2 days, removed at 8 days
# [12] = 0.10 mg/kg IP every 2 days, 14 days
# [13] = 0.25 mg/kg IP every 2 days, 14 days
# [14] = 0.50 mg/kg IP every 2 days, removed day 13
# [15] = 1.00 mg/kg IP every 2 days, removed at 8 days
smiles,measurement,setting,value
CN1C(=O)[C@]23SS[C@@]1(C)C(=O)N2[C@H]1Nc2ccccc2[C@@]1([C@@]12c4ccccc4N[C@@H]1N1C(=O)[C@]4(C)SS[C@]1(C(=O)N4C)[C@H]2OC(=O)CCC(=O)O)[C@@H]3O [verticillin A succinate],verticillin A succinate levels in formulation,"[1]; 4 h after preparation, stored at 4 °C",below the detection limit (BDL) or NF
same,stability in formulation,"[1]; Tween80:Captex200P:0.9% saline, 0.1, 0.05 and 0.025 mg/mL, degrades almost immediately to verticillin A",not stable
same,verticillin A succinate levels in formulation,"[1]; immediately after preparation, all concentration levels tested",below the quantitation limit (BQL) or not found/detected (NF)
same,ALP,[2]; [8],139 ± 9 U/L
same,ALT,[2]; [8],39 ± 6 U/L
same,AST,[2]; [8],88 ± 10 U/L
same,BUN,[2]; [8],20 ± 1 mg/dL
same,GGT,[2]; [8],8 ± 0 U/L
same,albumin,[2]; [8],3.7 ± 0.2 g/dL
same,amylase,[2]; [8],1039 ± 215 U/L
same,calcium,[2]; [8],11.8 ± 0.3 mg/dL
same,cholesterol,[2]; [8],141 ± 12 mg/dL
same,creatine kinase,[2]; [8],160 ± 37 U/L
same,creatinine,[2]; [8],0.43 ± 0.02 mg/dL
same,globulin,[2]; [8],2.1 ± 0.2 g/dL
same,glucose,[2]; [8],225 ± 28 mg/dL
same,lipase,[2]; [8],55 ± 44 U/L
same,phosphorous,[2]; [8],11.7 ± 0.8 mg/dL
same,total bilirubin,[2]; [8],0.3 ± 0.1 mg/dL
same,total protein,[2]; [8],5.8 ± 0.3 g/dL
same,triglyceride,[2]; [8],247 ± 70 mg/dL
same,ALP,[2]; [9],133 ± 19 U/L
same,ALT,[2]; [9],47 ± 13 U/L
same,AST,[2]; [9],125 ± 18 U/L
same,BUN,[2]; [9],15 ± 1 mg/dL
same,GGT,[2]; [9],0 ± 1 U/L
same,albumin,[2]; [9],3.4 ± 0.2 g/dL
same,amylase,[2]; [9],1208 ± 75 U/L
same,calcium,[2]; [9],11.2 ± 0.7 mg/dL
same,cholesterol,[2]; [9],146 ± 13 mg/dL
same,creatine kinase,[2]; [9],214 ± 28 U/L
same,creatinine,[2]; [9],0.42 ± 0.8 mg/dL
same,globulin,[2]; [9],2.0 ± 0.2 g/dL
same,glucose,[2]; [9],235 ± 10 mg/dL
same,lipase,[2]; [9],74 ± 5 U/L
same,phosphorous,[2]; [9],11.9 ± 0.8 mg/dL
same,total bilirubin,[2]; [9],0.3 ± 0.0 mg/dL
same,total protein,[2]; [9],5.4 ± 0.3 g/dL
same,triglyceride,[2]; [9],262 ± 68 mg/dL
same,ALP,[2]; [10],89 ± 13 U/L
same,ALT,[2]; [10],48 ± 25 U/L
same,AST,[2]; [10],254 ± 138 U/L
same,BUN,[2]; [10],24 ± 8 mg/dL
same,GGT,[2]; [10],4 ± 3 U/L
same,albumin,[2]; [10],2.6 ± 0.9 g/dL
same,amylase,[2]; [10],1203 ± 240 U/L
same,calcium,[2]; [10],11.5 ± 0.9 mg/dL
same,cholesterol,[2]; [10],115 ± 23 mg/dL
same,creatine kinase,[2]; [10],1916 ± 1915 U/L
same,creatinine,[2]; [10],0.29 ± 0.05 mg/dL
same,globulin,[2]; [10],2.6 ± 1.1 g/dL
same,glucose,[2]; [10],172 ± 49 mg/dL
same,phosphorous,[2]; [10],15.5 ± 1.4 mg/dL
same,total bilirubin,[2]; [10],0.4 ± 0.1 mg/dL
same,total protein,[2]; [10],5.2 ± 0.4 g/dL
same,triglyceride,[2]; [10],128 ± 38 mg/dL
same,ALP,[2]; [11],74 ± 12 U/L
same,ALT,[2]; [11],121 ± 145 U/L
same,AST,[2]; [11],420 ± 438 U/L
same,BUN,[2]; [11],24 ± 4 mg/dL
same,GGT,[2]; [11],6 ± 4 U/L
same,albumin,[2]; [11],2.4 ± 0.8 g/dL
same,amylase,[2]; [11],1221 ± 520 U/L
same,calcium,[2]; [11],7.2 ± 5.3 mg/dL
same,cholesterol,[2]; [11],111 ± 10 mg/dL
same,creatine kinase,[2]; [11],582 ± 384 U/L
same,creatinine,[2]; [11],0.26 ± 0.05 mg/dL
same,globulin,[2]; [11],2.5 ± 0.8 g/dL
same,glucose,[2]; [11],141 ± 62 mg/dL
same,lipase,[2]; [11],84 ± 64 U/L
same,phosphorous,[2]; [11],12.2 ± 1.0 mg/dL
same,total bilirubin,[2]; [11],0.5 ± 0.3 mg/dL
same,total protein,[2]; [11],4.9 ± 0.4 g/dL
same,triglyceride,[2]; [11],266 ± 160 mg/dL
same,solubility,[3],greatly improved solubility
same,foci formation,OVCAR4 [4],completely abrogated foci formation
same,stability in mouse plasma lithium heparin,[5],poor stability
same,stability of QC extracts,"[5]; 4 °C autosampler, after approximately 19 h",not stable
CN1C(=O)[C@]23SS[C@@]1(C)C(=O)N2[C@H]1Nc2ccccc2[C@@]1([C@@]12c4ccccc4N[C@@H]1N1C(=O)[C@@]4(C)SS[C@]1(C(=O)N4C)[C@H]2O)[C@@H]3O [verticillin A],ALP,[2]; [12],163 ± 27 U/L
same,ALT,[2]; [12],38 ± 6 U/L
same,AST,[2]; [12],98 ± 16 U/L
same,BUN,[2]; [12],18 ± 3 mg/dL
same,GGT,[2]; [12],5 ± 0 U/L
same,albumin,[2]; [12],3.5 ± 0.3 g/dL
same,amylase,[2]; [12],1153 ± 176 U/L
same,calcium,[2]; [12],11.8 ± 0.4 mg/dL
same,cholesterol,[2]; [12],144 ± 16 mg/dL
same,creatine kinase,[2]; [12],241 ± 85 U/L
same,creatinine,[2]; [12],0.56 ± 0.03 mg/dL
same,globulin,[2]; [12],2.2 ± 0.4 g/dL
same,glucose,[2]; [12],191 ± 42 mg/dL
same,lipase,[2]; [12],43 ± 15 U/L
same,phosphorous,[2]; [12],12.8 ± 1.1 mg/dL
same,total bilirubin,[2]; [12],0.4 ± 0.1 mg/dL
same,total protein,[2]; [12],5.6 ± 0.4 g/dL
same,triglyceride,[2]; [12],202 ± 42 mg/dL
same,ALP,[2]; [13],141 ± 14 U/L
same,ALT,[2]; [13],46 ± 13 U/L
same,AST,[2]; [13],112 ± 19 U/L
same,BUN,[2]; [13],17 ± 4 mg/dL
same,GGT,[2]; [13],3 ± 1 U/L
same,albumin,[2]; [13],3.3 ± 0.2 g/dL
same,amylase,[2]; [13],1189 ± 89 U/L
same,calcium,[2]; [13],11.6 ± 0.5 mg/dL
same,cholesterol,[2]; [13],141 ± 10 mg/dL
same,creatine kinase,[2]; [13],237 ± 60 U/L
same,creatinine,[2]; [13],0.21 ± 0.7 mg/dL
same,globulin,[2]; [13],2.1 ± 0.3 g/dL
same,glucose,[2]; [13],187 ± 33 mg/dL
same,lipase,[2]; [13],71 ± 4 U/L
same,phosphorous,[2]; [13],14.0 ± 1.0 mg/dL
same,total bilirubin,[2]; [13],0.3 ± 0.0 mg/dL
same,total protein,[2]; [13],5.5 ± 0.4 g/dL
same,triglyceride,[2]; [13],236 ± 52 mg/dL
same,ALP,[2]; [14],92 ± 19 U/L
same,ALT,[2]; [14],55 ± 23 U/L
same,AST,[2]; [14],201 ± 51 U/L
same,BUN,[2]; [14],26 ± 3 mg/dL
same,GGT,[2]; [14],7 ± 2 U/L
same,albumin,[2]; [14],3.2 ± 0.2 g/dL
same,amylase,[2]; [14],1397 ± 318 U/L
same,calcium,[2]; [14],11.7 ± 0.4 mg/dL
same,cholesterol,[2]; [14],124 ± 22 mg/dL
same,creatine kinase,[2]; [14],302 ± 65 U/L
same,creatinine,[2]; [14],0.36 ± 0.03 mg/dL
same,globulin,[2]; [14],2.1 ± 0.2 g/dL
same,glucose,[2]; [14],176 ± 19 mg/dL
same,phosphorous,[2]; [14],16.4 ± 2.3 mg/dL
same,total bilirubin,[2]; [14],0.4 ± 0.2 mg/dL
same,total protein,[2]; [14],5.3 ± 0.3 g/dL
same,triglyceride,[2]; [14],187 ± 139 mg/dL
same,ALP,[2]; [15],70 ± 61 U/L
same,ALT,[2]; [15],44 ± 8 U/L
same,AST,[2]; [15],225 ± 68 U/L
same,BUN,[2]; [15],25 ± 4 mg/dL
same,GGT,[2]; [15],7 ± 3 U/L
same,albumin,[2]; [15],2.1 ± 0.9 g/dL
same,amylase,[2]; [15],1213 ± 149 U/L
same,calcium,[2]; [15],11.4 ± 0.4 mg/dL
same,cholesterol,[2]; [15],90 ± 26 mg/dL
same,creatine kinase,[2]; [15],498 ± 184 U/L
same,creatinine,[2]; [15],0.30 ± 0.12 mg/dL
same,globulin,[2]; [15],2.9 ± 1.0 g/dL
same,glucose,[2]; [15],116 ± 17 mg/dL
same,lipase,[2]; [15],52 ± 22 U/L
same,phosphorous,[2]; [15],10.6 ± 6.8 mg/dL
same,total bilirubin,[2]; [15],0.3 ± 0.0 mg/dL
same,total protein,[2]; [15],5.0 ± 0.4 g/dL
same,triglyceride,[2]; [15],114 ± 20 mg/dL
same,foci formation,OVCAR4 [4],completely abrogated foci formation
same,cytotoxic activity,OVCAR8,nanomolar cytotoxic activity
same,cytotoxic activity,OVCAR4 [6],nanomolar cytotoxic activity
same,liver and organ gross morphology,[7]; 0.25 mg/kg in DMSO twice weekly for four weeks,did not demonstrate changes in liver morphology
same,tumor burden,"[7]; 0.25 mg/kg twice weekly for four weeks, compared to DMSO",reduced

# Reference: article PMC10405366 (Molecular pharmaceutics, 2023)
